Compounds with a hit are over-represented: about 3.8% of the library has one in this group of screens.
ARNT TACC3 PPI – disruptors of ARNT/TACC3 protein interaction, primary screen, biochemical, AlphaScreen, single concentration | Transforming acidic coiled-coil-containing protein 3 (Homo sapiens), Q9Y6A5 | inhibition, % at 9.99 µM | AID 623870, 2012 | 0.66% of 390,000 active | AlphaScreen His-ARNT PAS-B/GST-TACC3 binding, luminescence; TACC3 fragment carries E629A point mutation;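 active = mean inhibition of replicates at least 50% and at least half of replicates each reaching 50%; inconclusive = half or more replicates reach 50% but mean below 50%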
SIRT5 block – SIRT5 desuccinylase inhibitors, primary screen, biochemical, fluorescence imaging, single point, set 5 | NAD-dependent protein deacylase sirtuin-5, mitochondrial (Homo sapiens), Q9NXA8 | Purified SirT5, succinyl-peptide AMC, trypsin-coupled fluorescence | inhibition, % at 15 µM | 1.1% of 330,000 active | AID 652115, 2013; in the data active = inhibition above about 15%; inconclusive = no clear call, values can overlap the other calls
Target sequence (Q9NXA8 whole entry, looked up): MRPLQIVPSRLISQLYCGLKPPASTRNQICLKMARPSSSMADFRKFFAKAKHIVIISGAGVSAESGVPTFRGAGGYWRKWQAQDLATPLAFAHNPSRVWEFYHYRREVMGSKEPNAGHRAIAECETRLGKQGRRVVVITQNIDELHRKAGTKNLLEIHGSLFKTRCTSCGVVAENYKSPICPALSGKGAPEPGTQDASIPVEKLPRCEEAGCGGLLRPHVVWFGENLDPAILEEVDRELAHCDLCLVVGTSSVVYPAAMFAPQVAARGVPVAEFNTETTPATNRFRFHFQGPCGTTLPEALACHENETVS
Xi reactivation – activators of inactive X chromosome reactivation, primary screen, imaging, XiGFP fibroblasts, GFP high-content imaging, set 2. XiGFP mouse fibroblasts, % GFP-positive cells imaging, 3 d; cells co-treated with 5-aza-dC sensitizer; scaled so ellipticine positive control = 100%. activation, % at 7.58 µM. 0.055% of 360,000 active. AID 743238, 2013;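 active = mean normalized replicate activation at least 10% and every replicate at or above 10%; inconclusive = only one of the two criteria met; inactive = mean below 10% and not all replicates reach 10%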
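Material: SV40-immortalized XiGFP fibroblast cells, line 68-5-11 | Buffer or medium: DMEM containing 5-aza-dC | Dosing: One concentration, pinned | Times: 3 d treatment, 15 min room-temperature fixation | Controls: Ellipticine 6 µM positive control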
FN deposit inh – inhibitors of fibronectin matrix deposition, primary screen, AH1F cells, Alexa488-fibronectin fluorescence, plate reader; AH1F fibroblasts, overnight; inhibition, % at 12.6 µM; 0.086% of 350,000 active;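 active = mean inhibition across replicates of 30% or more, regardless of how many single replicates reach that level; inconclusive = mean under 30% yet at least half of replicates reach 30%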
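material = AH1F fibroblast monolayer depositing Alexa488-labelled fibronectin into matrix | amount = 10000 AH1F cells/well | buffer or medium = DMEM plus 2% serum, read in PBS | incubation = 1 h cell adhesion before compound, then overnight fibronectin incubation | detection = fluorescence at 485 nm excitation, 525 nm emission | evaluation = percent inhibition as loss of matrix-bound fibronectin fluorescence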
DENV2 CPE rescue – inhibitors of DENV2 cytopathic effect, primary screen, cell-based, plate reader, single concentration. CPE inhibition, % at 9.99 µM. 1.7% of 350,000 active. DENV2-infected cells, cytopathic effect rescue; in the data active = CPE inhibition above about 20%, passing the limit was not always enough; inconclusive = no clear call, values can overlap the other calls; tested in BHK-21 cells
FGF22 binding – binders of human FGF22 protein, primary screen, FGF22 synaptogenesis inhibitor project, biophysical, thermal shift, single point; AID 651658, 2012; 1.5% of 340,000 active; recombinant FGF22 thermal shift, SYPRO orange fluorescence; percent of sucrose octasulfate shift, DMSO zero; activity (Tm shift, normalised), % at 9.99 µM; Fibroblast growth factor 22 (Homo sapiens), Q9HCT0;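 active = mean Tm shift, scaled 0 neutral to 100 positive control, at about 1.3% or above, every replicate too, limit read from the data; inconclusive = no clear call, values can overlap the other calls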
Target sequence (Q9HCT0 whole entry, looked up): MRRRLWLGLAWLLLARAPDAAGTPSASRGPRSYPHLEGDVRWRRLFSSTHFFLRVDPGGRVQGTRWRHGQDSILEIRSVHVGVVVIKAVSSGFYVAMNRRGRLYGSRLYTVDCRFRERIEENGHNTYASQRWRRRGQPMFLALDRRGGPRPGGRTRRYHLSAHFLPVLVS
Numbers stand for hits; - = inactive; ? = inconclusive; . = no result given.

SMILES	ARNT TACC3 PPI	SIRT5 block	Xi reactivation	FN deposit inh	DENV2 CPE rescue	FGF22 binding
CC(=O)c1ccc(NC(=S)N2CC(C)CC(C)C2)cc1 (stereo not given)	-	16	-	-	-	-
COC(=O)c1cc(S(=O)(=O)N2CCCC2=O)c(Cl)cc1Cl	-	-	-	-	-	-
CCOc1ccc(C=NNc2ccc(S(=O)(=O)Nc3ccccc3C(=O)O)cc2[N+](=O)[O-])cc1OC	-	.	.	.	.	.
CCCCCCc1cc2cc(S(=O)(=O)c3ccc(Cl)cc3)c(=O)oc2cc1O	-	.	-	-	-	-
CCC(=O)N1CC2(CCN(Cc3ccccc3Cl)CC2)c2c([nH]c3cc(OC)ccc23)[C@@H]1CO	.	-	-	-	24	-
Clc1ccc(C2=NNC(=NCC3CCCO3)SC2)cc1 (stereo not given)	-	-	-	-	-	43
COc1cccc(S(=O)(=O)N2CC[C@@H]3[C@@H](CO)Nc4ccc(C#Cc5ccccc5)cc4[C@@H]32)c1	-	-	-	-	-	-
CCCCN1C(=O)C(CC(=O)NCc2ccco2)CC(C(=O)N(CC)CC)=C1C (stereo not given)	.	.	-	-	-	43
COc1ccc(NC(=O)Nc2ccc3c(c2)C(=O)N([C@@H](C)CO)C[C@H](C)[C@@H](CN(C)C(=O)Nc2ccc(OC)cc2)O3)cc1	-	-	-	.	-	-
CC1CCC(C(O)(C(=O)c2ccccc2)c2ccccc2)C(=O)C1 (stereo not given)	.	-	-	-	-	-
C[C@@H]1CCCCO[C@H](CN(C)S(C)(=O)=O)[C@@H](C)CN([C@H](C)CO)C(=O)c2cc(NC(=O)C3CCCCC3)ccc2O1	-	-	-	.	?	-
Cc1ccccc1N1Cc2ccccc2C1=O	.	-	-	-	37	-
C[C@@H]1CN([C@H](C)CO)C(=O)c2cc(NC(=O)CCN3CCOCC3)ccc2O[C@@H]1CN(C)C(=O)Nc1ccc2c(c1)OCO2	-	-	-	.	50	-
C[C@H](CO)N1C[C@H](C)[C@@H](CN(C)S(=O)(=O)c2cn(C)cn2)Oc2ccc(NC(=O)c3ccncc3)cc2C1=O	-	-	-	-	-	-
C[C@@H]1CCCCO[C@@H](CN(C)CC2CCCCC2)[C@@H](C)CN([C@@H](C)CO)C(=O)c2cc(N(C)C)ccc2O1	-	-	-	.	-	-
O=S1(=O)CC(c2ccccc2)=NN=C(c2ccccc2)C1	.	.	-	-	-	44
N#Cc1cccc(C#N)c1N1CCC(C#N)CC1	.	24	-	-	-	-
CN(C)c1ccc(C2(O)C(=O)c3ccccc3C2=O)cc1	.	-	-	-	-	-
C[C@@H]1CN([C@@H](C)CO)C(=O)c2cc(-c3ccccc3)cnc2O[C@@H]1CN(C)C(=O)NC1CCCC1	-	-	-	-	-	-
CN1C(=O)c2cc(NC(=O)c3ccc(F)cc3)ccc2OC[C@@H]2O[C@H](CC(=O)O)CC[C@@H]21	-	-	-	-	-	-
COc1ccc(N(CC(=O)Nc2cccc(N(C)S(C)(=O)=O)c2)S(C)(=O)=O)cc1OC	-	-	.	.	-	.
C=CCOc1ccc(CNCCO)cc1OCC	-	-	-	-	-	-
CC1=NCCN1CCNC(=O)Nc1ccc(C(C)(C)C)cc1	-	-	-	-	23.7	-
C[C@@H]1CN([C@@H](C)CO)C(=O)c2cc(NC(=O)CCCN(C)C)ccc2O[C@@H](C)CCCCO[C@@H]1CN(C)S(=O)(=O)c1ccc(F)cc1	-	-	-	-	43.5	-
CC(=O)Nc1ccc2nc(NC(=O)COc3ccccc3Cl)sc2c1	-	-	-	-	-	43
SMILES	ARNT TACC3 PPI	SIRT5 block	Xi reactivation	FN deposit inh	DENV2 CPE rescue	FGF22 binding
CCNS(=O)(=O)c1ccc(CCC(=O)N2CCN(C(=O)OCC)CC2)cc1	-	15	-	-	-	-
COc1ccccc1/C=N/NC(=O)COCC(=O)N/N=C/c1ccccc1OC	-	19	-	-	-	-
COc1ccc(NC(=O)N(C)C[C@H]2Oc3ccc(NS(=O)(=O)c4ccc(OC)cc4)cc3CC(=O)N([C@H](C)CO)C[C@H]2C)cc1	-	20	-	.	-	-
C[C@H]1CCCCO[C@@H](CN(C)C(=O)Nc2ccc(C(F)(F)F)cc2)[C@@H](C)CN([C@@H](C)CO)C(=O)c2cc(NS(=O)(=O)c3ccc(F)cc3)ccc2O1	-	-	-	-	76	-
COCC(=O)N(C[C@@H]1N[C@@H](CO)[C@@H]1c1ccc(-c2ccccc2)cc1)C(C)C	-	-	-	-	-	-
Cc1ccc(S(=O)(=O)Nc2ccc(Br)cc2C(NCC(=O)O)c2ccccc2)cc1 (stereo not given)	-	.	-	.	.	.
C[C@@H]1CN([C@H](C)CO)C(=O)Cc2cc(NC(=O)Nc3ccccc3)ccc2O[C@@H]1CN(C)S(C)(=O)=O	-	-	-	.	-	-
OC[C@@H]1[C@@H](c2ccccc2)C2(CN(CCC(F)(F)F)C2)N1Cc1nccs1	.	-	-	-	-	-
C[C@@H]1CCCCO[C@H](CN(C)Cc2ccc(C(F)(F)F)cc2)[C@H](C)CN([C@H](C)CO)C(=O)c2cc(NS(=O)(=O)c3cccs3)ccc2O1	-	16	-	.	-	-
OC[C@@H]1[C@@H](c2ccc(-c3ccc(F)cc3)cc2)[C@@H]2CN(Cc3ccccn3)CCCCN12	-	-	-	.	63	-
C/C(=N\NC(=O)c1ccccc1Cl)c1ccccn1	67	-	-	-	-	-

Screening results (PubChem BioAssay)
